Measurements gathered from unrelated publications.
Protocols differ between the studies behind these lines.
Target: Mitogen-activated protein kinase kinase kinase 8 (MAP3K8, Homo sapiens, UniProt P41279)

For N#CCCc1ccc2c(c1)-c1[nH]c3ccc([N+](=O)[O-])cc3c1CC(=O)N2, the remaining signal was 87.5% (cell-free assay; 0.5 µM).
CC(C)(C)c1nc2c(s1)c1nc(N)ncc1c1ccc(NS(=O)(=O)c3c(F)cccc3F)c(F)c12 gave a remaining activity of 93% (enzyme activity, inhibitor, radiometric; 1 µM).
With CS(=O)(=O)Nc1cccc(-c2csc(NC(=O)CSc3nc4nccnc4c(=O)n3CCc3ccccc3)n2)c1 the inhibition was 4% (enzyme activity, inhibitor; 10 µM).
COc1cc2ncnc(Nc3ccc(Oc4ccccc4)c(C)c3C)c2cc1OC gave an inhibition of -8% (enzyme activity, inhibitor; 1 µM).
CC(C)(O)[C@H]1CC[C@H](Nc2ccc3ncc(-c4cccc(C(F)(F)F)c4)n3n2)CC1 gave a remaining activity of 107% (enzyme activity, inhibitor; 1 µM).
With Cc1sc(C(=O)NC2COC2)cc1-n1cc(NC(=O)Nc2c(F)cccc2Cl)cn1 the remaining activity was 105% (enzyme activity, inhibitor; 10 µM).
O=C(CSc1nc2nccnc2c(=O)n1CCc1ccccc1)Nc1nccs1 gave an inhibition of 5% (enzyme activity, inhibitor; 10 µM).
CCCS(=O)(=O)Nc1ccc(F)c(C(=O)c2c[nH]c3ncc(-c4ccc(Cl)cc4)cc23)c1F has an inhibition of under 10% (enzyme activity, inhibitor; 1 µM).
CC(C)(C)c1nc(-c2cccc(NS(=O)(=O)c3c(F)cccc3F)c2F)c(-c2ccnc(N)n2)s1 has a remaining activity of 85% (enzyme activity, inhibitor, radiometric; 1 µM).
With O=C(Nc1cnn(-c2csc(C(=O)NC3COC3)c2)c1)Nc1ccccc1Cl the remaining activity was 92.7% (enzyme activity, inhibitor; 5 µM).
The inhibition of COc1cc2ncnc(Nc3ccc(Oc4ccccc4)cc3C)c2cc1OC is reported as 33% (enzyme activity, inhibitor; 1 µM).
The inhibition of CC/C(=N\NC(=O)NCc1cccc(O)c1)c1ccc(O)c(C)c1O is reported as -1.8% (enzyme activity, inhibitor; 0.1 µM).
With O=C1NC(=O)c2cc(Nc3ccc(F)cc3)c(Nc3ccc(F)cc3)cc21 the remaining signal was 96.3% (cell-free assay; 0.5 µM).
CCOc1cc(-c2nncn2C)ccc1Nc1ncc2cc(C)nc(NCC(C)(C)C)c2n1 has an inhibition of under 15% (enzyme activity, inhibitor, FRET; 1 µM).
